Bioassay records deposited in PubChem by several laboratories.
This is a sample that favours compounds with a hit; in the whole collection about 4.1% have one here.
KCNK9 block: blocks the human KCNK9 two-pore domain potassium channel; HEK293 KCNK9, FluxOR thallium flux fluorescence; active compounds read low; B-score at 10 µM; hit rate 1.2% among 310,000; AID 488922;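 active = ratio B-score over 3 SD below the library mean, with starting fluorescence within 5 SD of its mean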;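 also: negative B-score means less thallium flux so channel inhibition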
KCNQ1 pot: potentiates or activates the human KCNQ1 potassium channel | hit rate 0.35% among 310,000 | B-score at 10 µM | CHO-K1 KCNQ1, thallium flux FluxOR fluorescence; active compounds read high | P51787;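 active = fluorescence ratio B-score, a plate-corrected score, at least three library SD, with initial intensity B-score within 5 SD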
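Assay system: stable KCNQ1 CHO-K1 line; medium: assay buffer, equal DMSO in all wells; timing: 90 min dye loading and 20 min compound exposure, both at room temperature; technique: kinetic FluxOR thallium fluorescence, 10-s 1-Hz baseline, 110-s post-stimulus read; read-out basis: B score of baseline-normalized fluorescence ratio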
hERG rescue: compounds protecting human hERG from proarrhythmic drug block; hit rate 0.51% among 310,000; CHO-hERG, FluxOR thallium flux, dofetilide IC70 present; activation (rescue from dofetilide block), less the hit threshold, % at 10 µM;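 active = activation above the mean of controls blocked by dofetilide plus 5 SD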;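 also: thallium influx through hERG after potassium depolarization seen as dye fluorescence rise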
KCNQ1 block: inhibitors of human KCNQ1 potassium channel | CHO-K1 KCNQ1, FluxOR thallium flux fluorescence; active compounds read high | B-score at 10 µM | hit rate 1.3% among 310,000 | P51787 | AID 2642;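 active = compounds whose thallium flux B-score, printed positive for inhibition, exceeds three library SD while starting fluorescence stays within three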;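 also: channel opened by potassium depolarization with thallium stimulus after 20 min compound exposure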
Cl transport mod: KCC2 (human) Cl- transport modulation. B-score of Tl+ flux slope (higher = more flux/activation; lower = inhibition) at 10 µM. AID 1456. KCC2 cells, thallium flux FluoZin-2 fluorescence. Q9H2X9. hit rate 2.2% among 190,000;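 active = thallium flux slope and its plate-corrected score both differing from the plate sample mean at a set confidence after two filtering rounds, in either direction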;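 also: slope of fluorescence scaled to starting intensity during 10 to 20 s after thallium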
KCNK3 block: human KCNK3 channel inhibition, primary screen; O14649; CHO-KCNK3 thallium flux, FluxOR fluorescence; active compounds read low; B-score at 10 µM; hit rate 0.84% among 340,000; AID 602410;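 active = B-score under library mean minus 4 SD, starting fluorescence ratio at most library mean plus 5 SD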;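 also: more negative B-score means stronger inhibition of thallium flux through KCNK3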
KCNK3 confirm: human KCNK3 channel inhibition, confirmation assay | ratio percent of control, % at 10 µM | shares compounds with KCNK3 block | hit rate 99% among 2,400 | CHO-KCNK3 thallium flux, FluxOR fluorescence; 0% buffer, 100% carvedilol maximal block;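 active = ratio percent of control, averaged over triplicates, above buffer control mean plus 5 SD, cut at about 64% in these data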;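 also: ratio is the fluorescence rise from min to max over baseline after thallium stimulus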
KCNK3 noninduced: activity in cells without induced KCNK3 expression; hit rate 40% among 2,400; AID 651747; shares compounds with KCNK3 block; thallium flux ratio (lower = more inhibition) at 10 µM; non-induced KCNK3 parental cells, FluxOR thallium flux; active compounds read low;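 active = thallium flux ratio, averaged over three wells, more than 5 SD below the buffer control mean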;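 also: host cells are CHO cells without KCNK3 induction; ratio is peak minus trough fluorescence over baseline then normalized to buffer controls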
An asterisk follows results filed as active.

`CCCc1c(C)nc2ccc(OC)cc2c1SCCC(=O)O` gave KCNK9 block inactive, KCNQ1 pot inactive, hERG rescue -12, KCNQ1 block inactive, Cl transport mod -0.69 and KCNK3 block inactive.
`O=C(CSc1nnc(-c2cc3ccccc3cc2O)n1Cc1ccco1)c1ccc(F)cc1` gave KCNK9 block inactive, KCNQ1 pot inactive, hERG rescue -10, KCNQ1 block inactive, Cl transport mod -0.17 and KCNK3 block inactive.
CCC(C)(C)n1nnnc1CN1CCN(C(c2ccccc2)c2ccccc2)CC1 was read as KCNK9 block inactive, KCNQ1 pot inactive, hERG rescue -15, KCNQ1 block inactive, Cl transport mod -2.5, KCNK3 block -13*, KCNK3 confirm 141* and KCNK3 noninduced 0.13*.
For CCN(CC)S(=O)(=O)c1cc(NC(=O)C2CC(=O)N(Cc3ccccc3)C2)ccc1Cl (centres undefined) the results were KCNK3 block inactive.
CCc1ccc(NC(=O)CSc2nc(=O)n3cc(C)ccc3n2)cc1 was read as KCNK9 block inactive, KCNQ1 pot inactive, hERG rescue -14, KCNQ1 block inactive and KCNK3 block inactive.
`CC(C)(C)OC(=O)n1cc(/C=N/NC(=O)c2ccco2)c2ccccc21` gave KCNK9 block inactive, KCNQ1 pot inactive, hERG rescue -9, KCNQ1 block inactive, KCNK3 block -9.2*, KCNK3 confirm 108* and KCNK3 noninduced inactive.
COc1cc(C(=O)Nc2ccc3c(c2)ncn3C(C)(C)C)cc(OC)c1OC was read as KCNK9 block inactive, KCNQ1 pot inactive, hERG rescue -9, KCNQ1 block inactive, KCNK3 block -9.3*, KCNK3 confirm 75* and KCNK3 noninduced inactive.
`CCN(CC)C1Oc2cc3c(cc2C(c2cc(OC)c(OC)c(OC)c2)C1C)OCO3` (centres undefined) gave KCNK3 block inactive.
CCc1cccc(OCC(=O)Nc2ccccc2N2CCCC2)c1 was read as KCNK9 block inactive, KCNQ1 pot inactive, hERG rescue -10, KCNQ1 block inactive, KCNK3 block -9.1*, KCNK3 confirm 120* and KCNK3 noninduced 0.16*.
CCOC(=O)c1ccc(NC2c3ccccc3C(=O)N2c2cccnc2)cc1 (centres undefined) was read as KCNK9 block inactive, KCNQ1 pot inactive, hERG rescue -12, KCNQ1 block inactive, Cl transport mod -0.8, KCNK3 block -9.7*, KCNK3 confirm 112* and KCNK3 noninduced inactive.
COc1ccccc1-c1coc2c(CN(C)C)c(O)ccc2c1=O was read as KCNK9 block inactive, KCNQ1 pot inactive, hERG rescue -8, KCNQ1 block inactive and KCNK3 block inactive.
`Cc1cc(N2CCOCC2)n2ncc(-c3ccc(Cl)cc3)c2n1` gave KCNK9 block inactive, KCNQ1 pot inactive, hERG rescue -6, KCNQ1 block inactive, Cl transport mod -0.0022 and KCNK3 block inactive.
Screening COc1ccc(-c2nnnn2C)cc1S(=O)(=O)Nc1ccc(C)cc1C returned KCNK9 block inactive, KCNQ1 pot inactive, hERG rescue -8, KCNQ1 block inactive and KCNK3 block inactive.
O=C(NCc1cc([N+](=O)[O-])ccc1O)c1cc(-c2ccncc2)nc2ccccc12 was read as KCNK9 block inactive, KCNQ1 pot inactive, hERG rescue -10, KCNQ1 block inactive, KCNK3 block -11*, KCNK3 confirm 100* and KCNK3 noninduced 0.14*.
Screening CCc1ccc(/C=C\C(=O)N2CCCC2)cc1 returned KCNK9 block inactive, KCNQ1 pot inactive, hERG rescue -6, KCNQ1 block inactive and KCNK3 block inactive.
For CCN(CC(=O)NCc1cccs1)C(=O)c1cc(S(=O)(=O)NCc2ccccc2)ccc1C the results were KCNK9 block inactive, KCNQ1 pot inactive, hERG rescue -17, KCNQ1 block inactive and KCNK3 block inactive.
`CCOc1ccccc1NC(=O)c1cc(-c2cc(OC)c(OC)c(OC)c2)nc2ccccc12` gave KCNK9 block inactive, KCNQ1 pot inactive, hERG rescue -21, KCNQ1 block inactive, KCNK3 block -9.7*, KCNK3 confirm 132* and KCNK3 noninduced 0.093*.
Screening Cc1cc(/C=N/NC(=O)c2ccccn2)c(C)n1-c1cccc([N+](=O)[O-])c1 returned KCNK9 block inactive, KCNQ1 pot inactive, hERG rescue -3, KCNQ1 block inactive, Cl transport mod -0.55, KCNK3 block -9*, KCNK3 confirm 88* and KCNK3 noninduced inactive.
O=C(c1ccc2ccccc2c1)N1CCN(S(=O)(=O)/C=C/c2ccccc2)CC1 was read as KCNK9 block inactive, KCNQ1 pot inactive, hERG rescue -10, KCNQ1 block inactive, KCNK3 block -9.1*, KCNK3 confirm 96* and KCNK3 noninduced inactive.
For S=c1[nH]nc(-c2ccc(Br)cc2)n1-c1ccc(Br)cc1 the results were KCNK9 block inactive, KCNQ1 pot inactive, hERG rescue -7, KCNQ1 block inactive, KCNK3 block -11*, KCNK3 confirm 75* and KCNK3 noninduced inactive.
`Cc1ccc(S(=O)(=O)N(C)c2ccc(OCc3cccc(C)c3)cc2)cc1` gave KCNK9 block inactive, KCNQ1 pot inactive, hERG rescue -14, KCNQ1 block inactive, KCNK3 block -9.3*, KCNK3 confirm 108* and KCNK3 noninduced 0.15*.
For O=C(CC(c1ccccc1)c1ccccc1O)NCc1ccccc1 (centres undefined) the results were KCNK9 block inactive, KCNQ1 pot inactive, hERG rescue -7, KCNQ1 block inactive, Cl transport mod -1.2, KCNK3 block -8.8*, KCNK3 confirm 95* and KCNK3 noninduced inactive.
O=[N+]([O-])c1ccc(S(=O)(=O)Nc2nc3ccccc3nc2Nc2ccccc2)cc1 was read as KCNK9 block inactive, KCNQ1 pot inactive, hERG rescue -9, KCNQ1 block inactive, Cl transport mod -0.13, KCNK3 block -11*, KCNK3 confirm 107* and KCNK3 noninduced inactive.
Screening Clc1ccc(CN(Cc2ccccc2)C(c2cccs2)c2nnnn2C2CCCC2)cc1 (centres undefined) returned KCNK9 block inactive, KCNQ1 pot inactive, hERG rescue -9, KCNQ1 block inactive, Cl transport mod -0.6 and KCNK3 block inactive.
